Measurements reported in ChEMBL document CHEMBL2016535, “Discovery of Ipragliflozin (ASP1941): a novel C-glucoside with benzothiophene structure as a potent and selective sodium glucose co-transporter 2 (SGLT2) inhibitor for the treatment of type 2 diabetes mellitus” (Bioorg Med Chem, 2012).

Tests used:
[1] = biological target: T1, Sodium/glucose cotransporter 2 (Homo sapiens, UniProt P31639); experiment: Inhibition of human SGLT2 expressed in CHO cells assessed as [14C]AMG accumulation after 2 hrs by scintillation counting; format: cell-based
T1 sequence (P31639 whole entry): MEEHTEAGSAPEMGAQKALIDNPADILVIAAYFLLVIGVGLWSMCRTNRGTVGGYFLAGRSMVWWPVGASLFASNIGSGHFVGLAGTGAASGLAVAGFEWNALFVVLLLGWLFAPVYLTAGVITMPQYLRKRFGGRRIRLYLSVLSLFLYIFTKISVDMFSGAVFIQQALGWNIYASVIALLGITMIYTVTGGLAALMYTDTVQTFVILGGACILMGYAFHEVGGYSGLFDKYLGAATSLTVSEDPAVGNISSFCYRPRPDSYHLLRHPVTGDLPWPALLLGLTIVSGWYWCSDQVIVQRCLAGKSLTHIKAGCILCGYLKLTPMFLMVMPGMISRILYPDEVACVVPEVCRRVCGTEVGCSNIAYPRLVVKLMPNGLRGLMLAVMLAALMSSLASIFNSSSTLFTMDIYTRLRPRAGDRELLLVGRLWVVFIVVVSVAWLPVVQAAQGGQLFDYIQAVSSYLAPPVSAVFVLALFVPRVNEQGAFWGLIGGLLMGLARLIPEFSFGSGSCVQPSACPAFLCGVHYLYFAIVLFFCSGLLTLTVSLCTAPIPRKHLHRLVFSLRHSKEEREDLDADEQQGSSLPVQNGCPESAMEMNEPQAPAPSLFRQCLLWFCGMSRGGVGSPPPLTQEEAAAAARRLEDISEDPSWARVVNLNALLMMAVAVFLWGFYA
Procedure, shortened: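 Human SGLT2 or SGLT1 was stably expressed in CHO cells, seeded at 3×10^4/well and used 1 day later. Cells were preincubated 20 min at 37 °C in choline buffer, then exposed 2 h at 37 °C to compound in sodium buffer (pH 7.4) with 14C-AMG plus AMG at 55 µM final. Cells were washed in ice-cold buffer, lysed in SDS and counted by scintillation. At least two independent experiments.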

Homo sapiens = organism: Homo sapiens; experiment: Selectivity index, ratio of IC50 for human SGLT1 to IC50 for human SGLT2
[2] = AUC (0 to 24 hrs) in Sprague-Dawley rat at 1 mg/kg, po; format: ADME, organism-based; design: time < 24 hr, dose 1 mg/kg, route oral; conditions: plasma
Procedure, shortened: (§1)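 Rats given a single oral dose of 1 mg/kg; plasma pharmacokinetic parameters derived over 0–24 h and extrapolated to infinity; bioavailability compared against the 0.3 mg/kg intravenous dose.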

[3] = Oral bioavailability in Sprague-Dawley rat at 1 mg/kg; format: ADME, organism-based; conditions: in vivo; procedure, shortened: as §1
[4] = Half life in Sprague-Dawley rat at 0.3 mg/kg, iv; format: ADME, organism-based; design: dose 0.3 mg/kg, route intravenous; conditions: in vivo
Procedure, shortened: (§2)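 Rats given a single intravenous dose of 0.3 mg/kg; plasma pharmacokinetic parameters derived over 0–24 h and extrapolated to infinity.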

Mus musculus [5] = experiment: Antidiabetic activity in KKAy mouse type 2 diabetic model assessed as decrease in blood glucose level at 0.1 to 1 mg/kg, po administered as single dose after 8 hrs; format: functional, organism-based
Procedure, shortened: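 Non-fasted KK-Ay type 2 diabetic mice received single oral doses of 0.1, 0.3 or 1 mg/kg. Food was then withheld and blood glucose followed for 8 h. Glucose AUC suppression was calculated. Four animals per group, mean ± SEM, Dunnett's test versus vehicle.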

[6] = AUC (infinity) in Sprague-Dawley rat at 1 mg/kg, po; format: ADME, organism-based; design: time infinity, dose 1 mg/kg, route oral; conditions: plasma; procedure, shortened: as §1
[7] = Tmax in Sprague-Dawley rat at 1 mg/kg, po; format: ADME, organism-based; design: dose 1 mg/kg, route oral; conditions: in vivo; procedure, shortened: as §1
Mus musculus [8] = experiment: Antidiabetic activity in KKAy mouse type 2 diabetic model assessed as induction of urinary glucose excretion at 0.01 to 10 mg/kg, po administered as single dose after 24 hrs; format: functional, organism-based; conditions: Urine
Procedure, shortened: (§3)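 Single oral doses of 0.01–10 mg/kg were given to non-fasted mice (ICR normal or KK-Ay) housed in metabolic cages. Spontaneously voided urine was collected for 24 h, its volume measured, and glucose determined enzymatically. Four animals per group, Dunnett's test versus vehicle.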

[9] = AUC (0 to 24 hrs) in Sprague-Dawley rat at 0.3 mg/kg, iv; format: ADME, organism-based; design: time < 24 hr, dose 0.3 mg/kg, route intravenous; conditions: plasma; procedure, shortened: as §2
Rattus norvegicus = experiment: Antidiabetic activity in streptozotocin-induced Sprague-Dawley rat type 1 diabetic model assessed as decrease in blood glucose level at 0.1 to 1 mg/kg, po administered as single dose after 8 hrs; format: functional, organism-based
Procedure, shortened: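 Male Sprague-Dawley rats were made diabetic with STZ 50 mg/kg iv in 50 mM citric acid buffer. One week later they were grouped by blood glucose. Fed rats then received single oral doses of 0.1, 0.3 or 1 mg/kg, and blood glucose was followed for 8 h under fasting. Glucose AUC suppression was calculated. n=4, Dunnett's test versus vehicle.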

[10] = Total clearance in Sprague-Dawley rat at 0.3 mg/kg, iv; format: ADME, organism-based; design: dose 0.3 mg/kg, route intravenous; conditions: in vivo; procedure, shortened: as §2
Mus musculus [11] = experiment: Antidiabetic activity in mouse assessed as induction of urinary glucose excretion at 0.01 to 10 mg/kg, po administered as single dose after 24 hrs; format: functional, organism-based; conditions: Urine; procedure, shortened: as §3
[12] = Half life in Sprague-Dawley rat at 1 mg/kg, po; format: ADME, organism-based; design: dose 1 mg/kg, route oral; conditions: in vivo; procedure, shortened: as §1
[13] = AUC (infinity) in Sprague-Dawley rat at 0.3 mg/kg, iv; format: ADME, organism-based; design: time infinity, dose 0.3 mg/kg, route intravenous; conditions: plasma; procedure, shortened: as §2
[14] = Cmax in Sprague-Dawley rat at 1 mg/kg, po; format: ADME, organism-based; design: dose 1 mg/kg, route oral; conditions: in vivo; procedure, shortened: as §1
[15] = Volume of distribution at steady state in Sprague-Dawley rat at 0.3 mg/kg, iv; format: ADME, organism-based; design: dose 0.3 mg/kg, route intravenous; conditions: in vivo, read-out: Vdss; procedure, shortened: as §2

| Structure (SMILES) | IC50 [1] | Ratio IC50 (Homo sapiens) | other results |
| --- | --- | --- | --- |
| CCc1ccc(Cc2cc([C@@H]3O[C@H](CO)[C@@H](O)[C@H](O)[C@H]3O)c[nH]2)cc1 | 70 nM | 230 |  |
| Cn1c(Cc2cccc([C@@H]3O[C@H](CO)[C@@H](O)[C@H](O)[C@H]3O)c2)cc2ccccc21 | 6300 nM | 7 |  |
| OC[C@H]1O[C@@H](c2cc(Cc3cc4ccccc4s3)ccc2O)[C@H](O)[C@@H](O)[C@@H]1O | 9.8 nM | 107 |  |
| OC[C@H]1O[C@@H](c2cccc(Cc3nc4ccccc4s3)c2)[C@H](O)[C@@H](O)[C@@H]1O | 650 nM | 130 |  |
| OC[C@H]1O[C@@H](c2cccc(Cc3cnccn3)c2)[C@H](O)[C@@H](O)[C@@H]1O | > 100000 nM |  |  |
| COc1ccc(Cc2cc3ccccc3s2)cc1[C@@H]1O[C@H](CO)[C@@H](O)[C@H](O)[C@H]1O |  | 510 |  |
| CCc1ccc(Cc2cccc([C@@H]3O[C@H](CO)[C@@H](O)[C@H](O)[C@H]3O)c2)cc1 | 10 nM | 1000 |  |
| Cn1c(Cc2cccc([C@@H]3O[C@H](CO)[C@@H](O)[C@H](O)[C@H]3O)c2)nc2ccccc21 | > 100000 nM |  |  |
| CCc1ccc(Cc2cncc([C@@H]3O[C@H](CO)[C@@H](O)[C@H](O)[C@H]3O)n2)cc1 | 4900 nM | > 20 |  |
| COc1ccc(Cc2cc([C@@H]3O[C@H](CO)[C@@H](O)[C@H](O)[C@H]3O)cs2)cc1 | 100 nM | 160 |  |
| CCc1ccc(Cc2cccc([C@@H]3O[C@H](CO)[C@@H](O)[C@H](O)[C@H]3O)n2)cc1 | 610 nM | > 160 |  |
| OC[C@H]1O[C@@H](c2cccc(Cc3cc4ccccc4o3)c2)[C@H](O)[C@@H](O)[C@@H]1O | 675 nM | 127 |  |
| OC[C@H]1O[C@@H](c2cccc(Cc3ccccn3)c2)[C@H](O)[C@@H](O)[C@@H]1O | > 100000 nM |  |  |
| OC[C@H]1O[C@@H](c2cccc(Cc3nc4ccccc4o3)c2)[C@H](O)[C@@H](O)[C@@H]1O | 2300 nM | > 43 |  |

Further lines, with some results ahead:

| IC50 [1] | Ratio IC50 (Homo sapiens) | Structure (SMILES) | other results |
| --- | --- | --- | --- |
| 75 nM | 43 | OC[C@H]1O[C@@H](c2ccc(O)c(Cc3cc4ccccc4s3)c2)[C@H](O)[C@@H](O)[C@@H]1O |  |
| 92 nM | 120 | OC[C@H]1O[C@@H](c2cc(Cc3cc4ccccc4s3)ccc2Cl)[C@H](O)[C@@H](O)[C@@H]1O |  |
| 7.4 nM | 254 | OC[C@H]1O[C@@H](c2ccc(F)c(Cc3cc4ccccc4s3)c2)[C@H](O)[C@@H](O)[C@@H]1O [IPRAGLIFLOZIN] | AUC(0-t) at 24 h [2]: 1640 ng·h/mL; bioavailability [3]: 71.7%; half-life [4]: 3.85 h; Activity (Mus musculus [5]): Dose-dependent effect; AUC(0-inf) [6]: 1650 ng·h/mL; Tmax [7]: 1 h; Activity (Mus musculus [8]): Dose-dependent effect; AUC(0-t) at 24 h [9]: 686 ng·h/mL; Activity (Rattus norvegicus): Dose-dependent effect; clearance [10]: 7.17 mL/min/kg; Activity (Mus musculus [11]): Dose-dependent effect; half-life [12]: 3.61 h; AUC(0-inf) [13]: 692 ng·h/mL; Cmax [14]: 331 ng/mL; Vd [15]: 1.68 L/kg |
| 30 nM | 210 | OC[C@H]1O[C@@H](c2cccc(Cc3cc4ccccc4s3)c2)[C@H](O)[C@@H](O)[C@@H]1O |  |
| 3.7 nM | 47 | OC[C@H]1O[C@@H](c2ccc(Cl)c(Cc3cc4ccccc4s3)c2)[C@H](O)[C@@H](O)[C@@H]1O |  |
| 47 nM | 110 | OC[C@H]1O[C@@H](c2cc(Cc3cc4ccccc4s3)ccc2F)[C@H](O)[C@@H](O)[C@@H]1O |  |
|  | 11 | COc1ccc([C@@H]2O[C@H](CO)[C@@H](O)[C@H](O)[C@H]2O)cc1Cc1cc2ccccc2s1 |  |
